From ChEMBL document CHEMBL1154599 (J Med Chem, 2009)

Assays:
[1] = target: T1, Amine oxidase [flavin-containing] B (Rattus norvegicus, UniProt P19643); test: Inhibition of MAO-B from Wistar rat brain by radioenzymatic assay
T1 sequence (P19643 whole entry): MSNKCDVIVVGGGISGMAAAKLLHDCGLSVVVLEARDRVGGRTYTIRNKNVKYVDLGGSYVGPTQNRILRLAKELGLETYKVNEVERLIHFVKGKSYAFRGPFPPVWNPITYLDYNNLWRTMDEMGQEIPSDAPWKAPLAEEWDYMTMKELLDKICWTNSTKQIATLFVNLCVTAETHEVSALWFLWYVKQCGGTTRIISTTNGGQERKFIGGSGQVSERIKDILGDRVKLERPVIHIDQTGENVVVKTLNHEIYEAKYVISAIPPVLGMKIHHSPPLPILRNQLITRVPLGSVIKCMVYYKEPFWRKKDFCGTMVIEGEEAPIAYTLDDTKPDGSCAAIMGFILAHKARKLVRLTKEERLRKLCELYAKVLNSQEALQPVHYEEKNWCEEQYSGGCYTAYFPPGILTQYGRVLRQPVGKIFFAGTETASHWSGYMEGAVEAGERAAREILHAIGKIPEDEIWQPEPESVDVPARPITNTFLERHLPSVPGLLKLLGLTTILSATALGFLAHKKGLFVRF
Outline: (§1)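 Crude mitochondrial fraction from male Wistar rat brain (150-175 g), 500 μg protein in 0.1 M phosphate pH 7.40. Preincubated 30 min at 37 °C with compound. Substrate then added: [14C]5-HT 5 μM for 30 min (MAO-A) or [14C]PEA 0.5 μM for 10 min (MAO-B), 37 °C. Stopped with acid, deaminated metabolites extracted into ether or toluene, counted by scintillation.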

[2] = organism: Rattus norvegicus; test: Selectivity index, ratio of IC50 for rat MAO-A to IC50 for rat MAO-B
Outline: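 Ratio of IC50 values from rat brain mitochondrial radioenzymatic assays: MAO-A with [14C]5-HT 5 μM, 30 min, and MAO-B with [14C]PEA 0.5 μM, 10 min. Both after 30 min preincubation with compound at 37 °C.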

[3] = target: T2, Amine oxidase [flavin-containing] A (Rattus norvegicus, UniProt P21396); test: Inhibition of MAO-A from Wistar rat brain by radioenzymatic assay; outline: as §1
T2 sequence (P21396 whole entry): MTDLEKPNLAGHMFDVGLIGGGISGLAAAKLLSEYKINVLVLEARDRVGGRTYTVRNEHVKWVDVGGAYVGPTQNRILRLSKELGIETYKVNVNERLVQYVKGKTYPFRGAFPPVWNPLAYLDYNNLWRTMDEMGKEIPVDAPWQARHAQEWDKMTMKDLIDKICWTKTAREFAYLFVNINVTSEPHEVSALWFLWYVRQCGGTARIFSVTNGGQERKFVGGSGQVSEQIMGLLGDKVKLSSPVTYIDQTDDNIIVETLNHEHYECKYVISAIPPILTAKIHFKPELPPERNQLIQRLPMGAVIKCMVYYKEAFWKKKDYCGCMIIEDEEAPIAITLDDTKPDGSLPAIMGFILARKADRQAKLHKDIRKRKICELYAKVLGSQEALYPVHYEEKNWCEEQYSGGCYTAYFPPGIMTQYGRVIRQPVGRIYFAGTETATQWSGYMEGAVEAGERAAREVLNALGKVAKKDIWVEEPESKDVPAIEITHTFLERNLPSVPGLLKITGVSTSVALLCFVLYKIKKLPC

[4] = target: T2, Amine oxidase [flavin-containing] A; test: Inhibition of MAO-A from Wistar rat brain at 10 uM by radioenzymatic assay
[5] = Permeability across PAMPA membrane assessed as retention at 617 uM by HDM-PAMPA assay; format: ADME
Outline: (§2)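 HDM-PAMPA on polycarbonate filters coated with hexadecane (applied in hexane, which was evaporated). Donor at 617 μM in 0.1 M phosphate pH 6.8 with 5% DMSO, same pH in donor and acceptor. Incubated 5 h at room temperature with shaking at 75 rpm. Compartments quantified by HPLC. Pe, retention R and CA(t)/CD(0) calculated by equations 1-2. Quadruplicate.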

[6] = Permeability across PAMPA membrane assessed as amount of drug reaching acceptor compartment at 617 uM by HDM-PAMPA assay; format: ADME; outline: as §2
[7] = Permeability across PAMPA membrane assessed as permeability coefficient at 617 uM by HDM-PAMPA assay; format: ADME; outline: as §2
[8] = Octanol-water partition coefficient, log P calculated with Bioloom (BioByte)

SMILES	IC50 [1]	Ratio IC50 [2]	IC50 [3]	further results
NCc1cc(=O)oc2cc(OCc3ccccc3)ccc12	21 nM	210	4.4 µM	
CC(C(N)=O)c1cc(=O)oc2cc(OCc3cccc(F)c3)ccc12 (racemic)	100 nM	20	2 µM	
NCc1cc(=O)oc2cc(OCc3cccc(Cl)c3)ccc12	15 nM	133	2 µM	
CN(C)Cc1cc(=O)oc2cc(OCc3cccc(Cl)c3)ccc12	1120 nM	45	50.8 µM	
CNCc1cc(=O)oc2cc(OCc3ccccc3)ccc12	28 nM	550	15.4 µM	
C[C@H](Nc1cc(=O)oc2cc(OCc3ccccc3)ccc12)C(N)=O	680 nM	147	100 µM	
NC(=O)Cc1cc(=O)oc2cc(OCc3ccncc3)ccc12	2000 nM	13	26.5 µM	
NCCNC(=O)Cc1cc(=O)oc2cc(OCc3cccc(Cl)c3)ccc12	> 10000 nM		> 100 µM	
N#CCc1cc(=O)oc2cc(OCc3cccc(Cl)c3)ccc12	16 nM	29	0.47 µM	
O=C(Cc1cc(=O)oc2cc(OCc3cccc(Cl)c3)ccc12)NCc1ccccc1	5000 nM	> 20	> 100 µM	
NC(=O)Cc1cc(=O)oc2cc(OCc3ccccc3)ccc12	200 nM	40	8 µM	
NC(=O)Cc1cc(=O)oc2cc(OCc3cccc(O)c3)ccc12	1000 nM	4	4.27 µM	
CNC(=O)Cc1cc(=O)oc2cc(OCc3cccc(Cl)c3)ccc12	24 nM	21	0.5 µM	
CN(C)Cc1cc(=O)oc2cc(OCc3ccccc3)ccc12	1800 nM	56	100 µM	
NC(=O)[C@@H]1CCCN1Cc1cc(=O)oc2cc(OCc3ccccc3)ccc12	380 nM	92	35 µM	
NC(=O)[C@@H]1CCCN1c1cc(=O)oc2cc(OCc3ccccc3)ccc12	16100 nM	6	99.8 µM	
CCCCNC(=O)Cc1cc(=O)oc2cc(OCc3cccc(Cl)c3)ccc12	> 10000 nM		> 100 µM	
CCCCN(C)C(=O)Cc1cc(=O)oc2cc(OCc3cccc(Cl)c3)ccc12	> 10000 nM		> 100 µM	
CN(C)Cc1cc(=O)oc2cc(OCc3cccc(F)c3)ccc12	510 nM	> 196	> 100 µM	
NC(=O)Cc1cc(=O)oc2cc(OCc3cccc(F)c3)ccc12		1400		
Cc1cc(=O)oc2cc(OCc3cccc(Cl)c3)ccc12				permeability [5]: 72%; permeability [6]: 3.7%; log Pe [7]: -4.13 cm/s; logP [8]: 4.73
CC(C)NCc1cc(=O)oc2cc(OCc3cccc(F)c3)ccc12	3800 nM	24	91 µM	
NC(=O)[C@@H]1CCCN1c1cc(=O)oc2cc(OCc3cccc(Cl)c3)ccc12	9600 nM			inhibition at 10 µM [4]: 5%
CN(Cc1ccccc1)Cc1cc(=O)oc2cc(OCc3cccc(Cl)c3)ccc12	8000 nM	> 13	> 100 µM	
CNC(=O)Cc1cc(=O)oc2cc(OCc3ccccc3)ccc12	15 nM	187	2.8 µM	

The next lines start with results.

IC50 [1]	Ratio IC50 [2]	IC50 [3]	SMILES	further results
	127		NCCc1cc(=O)oc2cc(OCc3cccc(Cl)c3)ccc12	
1800 nM	13	22.7 µM	C[C@H](NCc1cc(=O)oc2cc(OCc3ccccc3)ccc12)C(N)=O	
400 nM	58	23.1 µM	CN(C)C(=O)Cc1cc(=O)oc2cc(OCc3ccccc3)ccc12	
460 nM	56	25.9 µM	CN(C)CCc1cc(=O)oc2cc(OCc3ccccc3)ccc12	
1300 nM	16	21 µM	NC(=O)Cc1cc(=O)oc2cc(OCc3cccnc3)ccc12	
210 nM			C[C@H](Nc1cc(=O)oc2cc(OCc3cccc(Cl)c3)ccc12)C(N)=O	inhibition at 10 µM [4]: 35%
90 nM	28	2.5 µM	NNC(=O)Cc1cc(=O)oc2cc(OCc3cccc(Cl)c3)ccc12	
	> 2400		CN(C)C(=O)Cc1cc(=O)oc2cc(OCc3cccc(Cl)c3)ccc12	
230 nM	0.9	0.2 µM	N#CCc1cc(=O)oc2cc(OCc3ccccc3)ccc12	
	247		CNCCc1cc(=O)oc2cc(OCc3cccc(Cl)c3)ccc12	
100 nM	63	6.26 µM	CC(C(N)=O)c1cc(=O)oc2cc(OCc3ccccc3)ccc12 (racemic)	
2400 nM	> 42	> 100 µM	NC(=O)[C@H](CO)Nc1cc(=O)oc2cc(OCc3cccc(Cl)c3)ccc12	
18 nM			CNCc1cc(=O)oc2cc(OCc3cccc(F)c3)ccc12	
20 nM	270	5.4 µM	CNCc1cc(=O)oc2cc(OCc3ccc4c(c3)OCO4)ccc12	
3600 nM	> 28	> 100 µM	O=c1cc(CNCc2ccccc2)c2ccc(OCc3cccc(Cl)c3)cc2o1	
30 nM	867	26 µM	NC(=O)Cc1cc(=O)oc2cc(OCc3cccc(Cl)c3)ccc12	
100 nM	226	22.6 µM	CCNCc1cc(=O)oc2cc(OCc3cccc(F)c3)ccc12	
	36	1.44 µM	NNC(=O)Cc1cc(=O)oc2cc(OCc3ccccc3)ccc12	
850 nM	> 117	> 100 µM	NC(=O)[C@@H]1CCCN1Cc1cc(=O)oc2cc(OCc3cccc(F)c3)ccc12	
